Reference: publication PMC368434 (BMC Gastroenterology, 2004)

Assays:
[1] = target: pig gastric microsomal H,K-ATPase (Sus scrofa, UniProt P19156); experiment: H,K-ATPase assay; assay type: biochemical; conditions: for Attenuation of H,K-ATPase activity: non-physiological concentrations greater than 10^-7 M (up to 1 μM); for Inhibitory activity against H,K-ATPase: physiological concentrations (10^-9–10^-8 M)
gastric H,K-ATPase = conditions: cited from earlier work; for IC50: read-out: IC50, gastric proton pump activity
[2] = test system: IL-8 secretion by human gastric adenocarcinoma (AGS) cells; experiment: IL-8 secretion by AGS cells; assay type: cell-based; conditions: 24 h, read-out: IC50, inhibition of baseline IL-8 secretion
In short: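 AGS cells in Ham's F-12 with 10% FBS and antibiotics (37°C, 5% CO2), passages 42–56. Seeded at 50,000 cells/100 μl/well and attached 18 hr, then exposed to test compound with or without IL-1β (1 ng/ml) for 24 hr. Medium IL-8 measured by ELISA. Solvent controls included, solvents <1% final. Triplicates, ≥3 experiments; IC50 from three-parameter logistic fit.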

gastric damage = conditions: up to 100 mg/kg/d p.o., rat; cited from earlier work
rat stomach and blood = conditions: cited from earlier work
rat = conditions: cited from earlier work
dogs = conditions: cited from earlier work
cats = conditions: cited from earlier work
guinea-pig ileum = conditions: cited from earlier work
[3] = test system: bacteria or mammalian cells; rat bone marrow cells; conditions: cited from earlier work
[4] = 14C-labeled ML 3000, rats; cited from earlier work
[5] = test system: rabbit gastric parietal cells; experiment: Acid accumulation assay; assay type: cell-based; conditions: up to concentrations of 10^-4 M (data not shown)

pig gastric microsomal H,K-ATPase, sequence (P19156 2-1034 limits assumed): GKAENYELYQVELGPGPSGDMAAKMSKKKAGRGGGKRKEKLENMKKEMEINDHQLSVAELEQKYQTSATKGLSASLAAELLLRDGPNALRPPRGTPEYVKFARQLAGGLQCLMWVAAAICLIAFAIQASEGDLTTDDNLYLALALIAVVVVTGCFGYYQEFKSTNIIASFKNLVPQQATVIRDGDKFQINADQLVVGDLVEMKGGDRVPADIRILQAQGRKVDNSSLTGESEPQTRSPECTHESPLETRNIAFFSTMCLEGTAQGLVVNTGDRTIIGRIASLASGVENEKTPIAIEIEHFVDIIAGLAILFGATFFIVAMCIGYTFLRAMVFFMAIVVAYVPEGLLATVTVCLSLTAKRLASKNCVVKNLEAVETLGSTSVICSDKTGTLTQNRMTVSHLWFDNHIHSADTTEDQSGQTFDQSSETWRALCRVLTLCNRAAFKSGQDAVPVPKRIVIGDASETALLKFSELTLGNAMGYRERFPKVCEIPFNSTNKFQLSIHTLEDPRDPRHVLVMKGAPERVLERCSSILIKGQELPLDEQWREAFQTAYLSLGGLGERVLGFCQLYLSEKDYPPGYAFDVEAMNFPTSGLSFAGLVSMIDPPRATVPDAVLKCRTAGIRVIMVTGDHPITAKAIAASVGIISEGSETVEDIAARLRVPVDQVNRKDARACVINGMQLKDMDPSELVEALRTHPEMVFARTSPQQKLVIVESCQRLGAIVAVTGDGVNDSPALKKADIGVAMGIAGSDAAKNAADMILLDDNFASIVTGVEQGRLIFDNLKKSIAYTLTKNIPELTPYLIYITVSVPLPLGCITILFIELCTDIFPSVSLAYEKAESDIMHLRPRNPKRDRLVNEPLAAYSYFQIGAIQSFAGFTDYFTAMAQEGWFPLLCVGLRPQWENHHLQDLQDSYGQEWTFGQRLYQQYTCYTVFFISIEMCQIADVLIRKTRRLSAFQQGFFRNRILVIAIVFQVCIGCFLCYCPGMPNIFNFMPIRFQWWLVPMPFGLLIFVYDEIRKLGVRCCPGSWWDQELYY
pig gastric microsomal H,K-ATPase, sequence (P18434 whole entry partner): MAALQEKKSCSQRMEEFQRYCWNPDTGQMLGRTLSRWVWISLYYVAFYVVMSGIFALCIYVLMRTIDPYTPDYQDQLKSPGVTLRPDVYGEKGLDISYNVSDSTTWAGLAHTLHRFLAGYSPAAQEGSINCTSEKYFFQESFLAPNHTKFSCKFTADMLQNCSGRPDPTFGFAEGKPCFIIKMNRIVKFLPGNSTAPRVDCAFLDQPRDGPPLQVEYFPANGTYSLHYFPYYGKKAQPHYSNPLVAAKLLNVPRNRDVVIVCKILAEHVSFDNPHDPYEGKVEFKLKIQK

**Q.** Which “Attenuation of H,K-ATPase activity” value [1] does the source give for `CCCCC/C=C\C[C@@H](O)/C=C/C=C/C=C\[C@@H](O)CCCC(=O)O` [LTB4, leukotriene B4] here?
**A.** The value was “significant attenuation”.

**Q.** And the “Inhibitory activity against H,K-ATPase” value [1]?
**A.** Its value is “neither leukotriene showed any inhibitory activity”.

**Q.** Which IC50 (gastric H,K-ATPase) does the source give for `COC(=O)c1cc2nc([S+]([O-])Cc3ncccc3C)[nH]c2cc1C` (centres unmarked) [picoprazole] here?
**A.** The IC50 was 2 µM.

**Q.** Which IC50 [1] does the source give for `CC1(C)Cc2c(-c3ccccc3)c(-c3ccc(Cl)cc3)c(CC(=O)O)n2C1` [ML 3000, [2,2-dimethyl-6-(4-chlorophenyl)-7-phenyl-2,3-dihydro-1H-pyrrolizine-5-yl]-acetic acid] here?
**A.** The IC50 was 16.4 µM.

**Q.** And the “Effect of ML 3000 acidification on H,K-ATPase inhibitory profile” value ([1]; ML 3000 titrated to pHs 2.0 to 7.4 for 30 min, 16.6 μM final concentration)?
**A.** Its value is “no significant effect”.

**Q.** And the “Reversibility of H,K-ATPase inhibition” value ([1]; dilution from 100 μM to 3.3 μM)?
**A.** Its value is “reversible”.

**Q.** And the IC50 [2]?
**A.** Its IC50 is 0.46 µM.

**Q.** What about the Gastric damage (gastric damage) of the same compound?
**A.** Its Gastric damage is “no gastric damage”.

**Q.** What about the Gastric mucosal injury (rat stomach and blood) of the same compound?
**A.** Its Gastric mucosal injury is “no gastric mucosal injury”.

**Q.** What about the “Leukocyte adherence in mesenteric venules” value (rat stomach and blood) of the same compound?
**A.** The value was “no effect”.

**Q.** And the “Gastric prostaglandin E2 synthesis” value (rat stomach and blood; rat stomach and blood)?
**A.** The value was “reduces”.

**Q.** What about the “Inhibition of gastric or blood leukotriene B4 synthesis” value (rat stomach and blood; rat) of the same compound?
**A.** Its value is “not detected”.

**Q.** And the “Gastric damage and peristaltic disturbance” value (rat; animal models)?
**A.** The value was “neither gastric damage nor peristaltic disturbance”.

**Q.** And the “Rat locomotor activity or hexobarbital-induced sleep” value (rat)?
**A.** Its value is “did not affect”.

**Q.** And the “Cardiovascular or respiratory effects” value (rat; rat)?
**A.** Its value is “no cardiovascular or respiratory effects”.

**Q.** And the Urine output (rat; rats)?
**A.** Its Urine output is “small transient reduction”.

**Q.** What about the “Cardiovascular or respiratory effects” value (dogs) of the same compound?
**A.** Its value is “no cardiovascular or respiratory effects”.

**Q.** And the Neuromuscular function (cats)?
**A.** Its Neuromuscular function is “without affect”.

**Q.** And the Spasmogenic response (guinea-pig ileum)?
**A.** Its Spasmogenic response is “weak spasmogenic response”.

**Q.** And the “Genotoxicity: gene mutation frequencies in bacteria or mammalian cells, unscheduled DNA synthesis, chromosomal aberrations in rat bone marrow cells” value [3]?
**A.** Its value is “no effects”.

**Q.** What about the Distribution and excretion [4] of the same compound?
**A.** The Distribution and excretion was “enterohepatic circulation and glucuronide conjugation”.

**Q.** With `COc1ccc2c(c1)c(CC(=O)O)c(C)n2C(=O)c1ccc(Cl)cc1` [indomethacin] as the compound, how does the “Inhibitory effect on microsomal H,K-ATPase activity” value ([1]; concentrations up to 10^-4 M) read?
**A.** The value was “without inhibitory effects”.

**Q.** And the Ki (gastric H,K-ATPase; read-out: Ki, inhibition of gastric H,K-ATPase)?
**A.** The Ki was 670 µM.

**Q.** Which IC50 (gastric H,K-ATPase) does the source give for `Cc1c(OCC(F)(F)F)ccnc1C[S+]([O-])c1nc2ccccc2[nH]1` (centres unmarked) [lansoprazole] here?
**A.** The IC50 was 2.1 µM.

**Q.** With `CCCCC[C@H](O)/C=C/[C@H]1[C@H](O)CC(=O)[C@@H]1C/C=C\CCCC(=O)O` [PGE2, prostaglandin E2] as the compound, how does the IC50 [1] read?
**A.** Its IC50 is 15 µM.

**Q.** What about the “Inhibitory effect on pig gastric H,K-ATPase” value (gastric H,K-ATPase; pig, previous study) of the same compound?
**A.** Its value is “no inhibitory effect”.

**Q.** Which IC50 (gastric H,K-ATPase) does the source give for `COCCCOc1ccnc(C[S+]([O-])c2nc3ccccc3[nH]2)c1C` (centres unmarked) [rabeprazole] here?
**A.** Its IC50 is 0.072 µM.

**Q.** For `CCCCC/C=C\C\C=C/C=C/C=C/[C@@H](SC[C@H](N)C(=O)NCC(=O)O)[C@@H](O)CCCC(=O)O` [LTD4, leukotriene D4], which “Attenuation of H,K-ATPase activity” value [1] is on record?
**A.** Its value is “significant attenuation”.

**Q.** And the “Inhibitory activity against H,K-ATPase” value [1]?
**A.** The value was “neither leukotriene showed any inhibitory activity”.

**Q.** With `CS(=O)(=O)Nc1ccc([N+](=O)[O-])cc1OC1CCCCC1` [NS 398] as the compound, how does the “Inhibitory effect on microsomal H,K-ATPase activity” value ([1]; concentrations up to 10^-4 M) read?
**A.** The value was “without inhibitory effects”.

**Q.** And the “Effect on acid accumulation by isolated rabbit parietal cells” value [5]?
**A.** Its value is “no effect”.

**Q.** With `CCCCC/C=C\C/C=C\C/C=C\C/C=C\CCCC(=O)O` [Arachidonic acid] as the compound, how does the IC50 [1] read?
**A.** The IC50 was 16.7 µM.

**Q.** Which results are given for `CC(=O)Oc1ccccc1C(=O)O` [acetyl salicylic acid]?
**A.** Inhibitory effect on microsomal H,K-ATPase activity ([1]; concentrations up to 10^-3 M): without inhibitory effects; Effect on acid accumulation by isolated rabbit parietal cells [5]: no effect

**Q.** With `COc1ccc2cc([C@H](C)C(=O)O)ccc2c1` [naproxen] as the compound, how does the “Inhibitory effect on microsomal H,K-ATPase activity” value ([1]; concentrations up to 10^-4 M) read?
**A.** Its value is “without inhibitory effects”.
